ChEMBL document CHEMBL1811829, “Discovery of selective indole-based prostaglandin D₂ receptor antagonist” (Bioorg Med Chem, 2011)

Legend:
[1] = target: T1, Prostaglandin E2 receptor EP1 subtype (Mus musculus, UniProt P35375); test: Displacement of [3H]-PGE2 from mouse EP1 receptor expressed in CHO cells after 20 mins by liquid scintillation counting; format: cell-based
T1 sequence (P35375 whole entry): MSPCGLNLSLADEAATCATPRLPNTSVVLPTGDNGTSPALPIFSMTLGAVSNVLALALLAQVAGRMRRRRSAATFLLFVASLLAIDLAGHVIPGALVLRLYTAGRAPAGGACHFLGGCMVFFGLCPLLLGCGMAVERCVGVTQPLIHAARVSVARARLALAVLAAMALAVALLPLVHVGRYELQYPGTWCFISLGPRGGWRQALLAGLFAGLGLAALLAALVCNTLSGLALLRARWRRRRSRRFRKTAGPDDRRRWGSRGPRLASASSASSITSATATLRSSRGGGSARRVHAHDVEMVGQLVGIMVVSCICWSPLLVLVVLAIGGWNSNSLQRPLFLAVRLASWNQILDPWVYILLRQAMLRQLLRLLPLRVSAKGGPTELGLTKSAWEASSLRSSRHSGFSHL
Method in brief: (§1)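 Membranes from CHO cells stably expressing mEP1, mEP2, mEP3a, mEP4 or mFP were used. The radioligand was 2.5 nM [³H]PGE₂ for EP receptors and 2.5 nM [³H]PGF2α for FP. Buffer was 10 mM KH₂PO₄–KOH pH 6.0 with 1 mM EDTA, 10 mM MgCl₂ and 100 mM NaCl. Incubation was at room temperature, 20 min for mEP1 and 60 min for the others. Samples were filtered on GF/B, washed with phosphate/NaCl pH 6.0, dried 60 min at 60 °C and scintillation counted.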

[2] = target: Prostaglandin E2 receptor EP2 subtype (Mus musculus, UniProt Q62053); test: Displacement of [3H]-PGE2 from mouse EP2 receptor expressed in CHO cells after 60 mins by liquid scintillation counting; format: cell-based; method in brief: as §1
[3] = target: T2, Prostaglandin E2 receptor EP3 subtype (Mus musculus, UniProt P30557); test: Displacement of [3H]-PGE2 from mouse EP3 receptor expressed in CHO cells after 60 mins by liquid scintillation counting; format: cell-based; method in brief: as §1
T2 sequence (P30557 whole entry): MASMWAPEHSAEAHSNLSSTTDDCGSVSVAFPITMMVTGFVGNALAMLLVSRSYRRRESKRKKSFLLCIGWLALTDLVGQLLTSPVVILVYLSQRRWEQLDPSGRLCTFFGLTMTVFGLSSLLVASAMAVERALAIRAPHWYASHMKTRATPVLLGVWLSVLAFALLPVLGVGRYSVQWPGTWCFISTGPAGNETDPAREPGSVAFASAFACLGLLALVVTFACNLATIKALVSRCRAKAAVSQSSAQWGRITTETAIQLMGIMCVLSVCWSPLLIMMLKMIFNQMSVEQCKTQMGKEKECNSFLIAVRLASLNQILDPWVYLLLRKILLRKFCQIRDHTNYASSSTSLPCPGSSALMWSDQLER

[4] = target: Prostaglandin E2 receptor EP4 subtype (Mus musculus, UniProt P32240); test: Displacement of [3H]-PGE2 from mouse EP4 receptor expressed in CHO cells after 60 mins by liquid scintillation counting; format: cell-based; method in brief: as §1
[5] = target: Prostaglandin F2-alpha receptor (Mus musculus, UniProt P43117); test: Displacement of [3H]-PGF2-alpha from mouse FP receptor expressed in CHO cells after 60 mins by liquid scintillation counting; format: cell-based; method in brief: as §1
Thromboxane A2 receptor = target: T3, Thromboxane A2 receptor (Homo sapiens, UniProt P21731); test: Displacement of [3H]-SQ29548 from human TP receptor expressed in CHO cells after 30 mins by liquid scintillation counting; format: cell-based
T3 sequence (P21731 whole entry): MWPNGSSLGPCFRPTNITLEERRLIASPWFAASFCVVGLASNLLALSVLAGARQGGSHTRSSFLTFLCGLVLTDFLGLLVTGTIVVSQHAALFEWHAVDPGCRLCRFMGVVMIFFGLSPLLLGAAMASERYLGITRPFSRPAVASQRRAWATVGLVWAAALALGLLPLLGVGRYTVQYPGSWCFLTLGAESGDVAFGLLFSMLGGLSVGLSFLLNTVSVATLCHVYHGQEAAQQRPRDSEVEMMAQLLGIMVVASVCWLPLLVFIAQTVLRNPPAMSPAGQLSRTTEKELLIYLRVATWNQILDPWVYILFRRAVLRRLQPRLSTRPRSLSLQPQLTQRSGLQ
Method in brief: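 Membranes from CHO cells expressing hTP were incubated with 5.0 nM [³H]-SQ29548 and compounds at various concentrations. Buffer was 10 mM Tris–HCl pH 7.5 with 100 mM NaCl, for 30 min at room temperature. Samples were filtered on GF/B, washed with the same buffer, dried 60 min at 60 °C and scintillation counted. Nonspecific binding was set with excess unlabeled SQ29548.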

Prostacyclin receptor = Prostacyclin receptor (Homo sapiens, UniProt P43119); test: Displacement of [3H]-Iloprost from human IP receptor expressed in CHO cells after 30 mins by liquid scintillation counting; format: cell-based
Method in brief: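 Membranes from CHO cells expressing hIP were incubated with 5.0 nM [³H]Iloprost and compounds at various concentrations. Buffer was 50 mM Tris–HCl pH 7.5 with 1 mM EDTA and 10 mM MgCl₂, for 30 min at room temperature. Samples were filtered on GF/B, washed with 10 mM Tris–HCl/100 mM NaCl pH 7.5, dried 60 min at 60 °C and scintillation counted.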

[6] = target: T4, Prostaglandin D2 receptor (Mus musculus, UniProt P70263); test: Displacement of [3H]-PGD2 from mouse DP receptor expressed in CHO cells after 20 mins by liquid scintillation counting; format: cell-based
T4 sequence (P70263 whole entry): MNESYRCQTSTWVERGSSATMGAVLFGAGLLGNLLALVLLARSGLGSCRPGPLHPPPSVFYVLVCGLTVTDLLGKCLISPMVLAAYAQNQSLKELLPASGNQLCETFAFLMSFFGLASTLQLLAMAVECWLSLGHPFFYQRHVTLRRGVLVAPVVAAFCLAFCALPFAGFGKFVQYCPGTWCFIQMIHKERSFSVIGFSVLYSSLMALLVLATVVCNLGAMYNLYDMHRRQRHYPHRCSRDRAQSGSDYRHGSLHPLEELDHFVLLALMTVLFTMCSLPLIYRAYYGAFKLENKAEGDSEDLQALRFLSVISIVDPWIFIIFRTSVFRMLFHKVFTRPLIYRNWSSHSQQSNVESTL
Method in brief: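 Membranes from CHO cells stably expressing mDP were incubated with 2.5 nM [³H]PGD₂ and compounds at various concentrations. Buffer was 25 mM HEPES–NaOH pH 7.4 with 1 mM EDTA, 5 mM MgCl₂ and 10 mM MnCl₂, for 20 min at room temperature. Samples were filtered on GF/B and washed with Tris–HCl pH 7.4, NaCl, 0.01% BSA. Filters were dried 60 min at 60 °C and read by scintillation counting. Nonspecific binding was set with excess unlabeled PGD₂.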

[7] = target: T4, Prostaglandin D2 receptor; test: Antagonist activity at mouse DP receptor expressed in CHO cells assessed as inhibition of PGD2-induced cAMP accumulation after 10 mins by enzyme immunoassay in the presence of 0.1% BSA; format: functional, cell-based
Method in brief: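 CHO cells stably expressing mDP were seeded at 1 × 10⁵ cells/well and grown 2 days. They were preincubated about 10 min at 37 °C in MEM with Diclofenac, then given assay medium (MEM, 0.1% BSA, 1 mM IBMX, Diclofenac). Test compound at various concentrations plus 10 nM PGD₂ was added for 10 min at 37 °C. The reaction was stopped with ice-cold 10% TCA and TCA was extracted. cAMP was measured by EIA. IC50 came from cAMP relative to the PGD₂-only maximum.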

Sequence of Prostaglandin F2-alpha receptor (P43117 whole entry): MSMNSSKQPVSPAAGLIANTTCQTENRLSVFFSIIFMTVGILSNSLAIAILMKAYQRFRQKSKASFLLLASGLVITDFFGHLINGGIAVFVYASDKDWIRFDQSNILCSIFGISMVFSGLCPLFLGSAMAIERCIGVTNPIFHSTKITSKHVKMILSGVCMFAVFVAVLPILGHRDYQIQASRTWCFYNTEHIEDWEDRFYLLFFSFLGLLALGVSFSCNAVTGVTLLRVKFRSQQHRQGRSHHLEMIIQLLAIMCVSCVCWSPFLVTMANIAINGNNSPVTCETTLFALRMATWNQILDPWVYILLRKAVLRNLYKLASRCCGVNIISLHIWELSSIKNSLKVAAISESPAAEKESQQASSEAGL
Sequence of Prostacyclin receptor (P43119 whole entry): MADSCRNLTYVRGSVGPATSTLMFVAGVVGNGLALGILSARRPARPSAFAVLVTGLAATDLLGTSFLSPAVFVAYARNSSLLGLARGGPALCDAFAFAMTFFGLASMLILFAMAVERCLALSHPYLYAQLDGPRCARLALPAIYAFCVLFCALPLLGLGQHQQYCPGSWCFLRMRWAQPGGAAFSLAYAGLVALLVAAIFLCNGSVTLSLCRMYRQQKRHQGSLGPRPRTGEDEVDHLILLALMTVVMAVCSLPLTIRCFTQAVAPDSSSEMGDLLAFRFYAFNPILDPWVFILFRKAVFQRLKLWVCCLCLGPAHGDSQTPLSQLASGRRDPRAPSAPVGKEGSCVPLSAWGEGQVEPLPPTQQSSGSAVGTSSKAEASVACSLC
Sequence of Prostaglandin E2 receptor EP4 subtype (P32240 whole entry): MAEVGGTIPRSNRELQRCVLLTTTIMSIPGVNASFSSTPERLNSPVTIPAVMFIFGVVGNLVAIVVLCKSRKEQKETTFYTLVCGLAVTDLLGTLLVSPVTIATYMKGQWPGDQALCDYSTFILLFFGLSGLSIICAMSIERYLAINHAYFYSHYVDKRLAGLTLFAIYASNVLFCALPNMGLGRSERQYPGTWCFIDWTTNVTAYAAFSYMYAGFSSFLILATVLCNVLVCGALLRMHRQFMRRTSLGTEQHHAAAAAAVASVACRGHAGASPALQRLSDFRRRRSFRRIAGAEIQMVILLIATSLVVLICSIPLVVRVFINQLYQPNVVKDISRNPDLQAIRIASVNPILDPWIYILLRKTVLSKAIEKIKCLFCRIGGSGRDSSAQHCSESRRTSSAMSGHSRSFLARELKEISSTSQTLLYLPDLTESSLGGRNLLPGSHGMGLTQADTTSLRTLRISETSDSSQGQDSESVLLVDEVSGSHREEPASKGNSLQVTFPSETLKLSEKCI
Sequence of Prostaglandin E2 receptor EP2 subtype (Q62053 whole entry): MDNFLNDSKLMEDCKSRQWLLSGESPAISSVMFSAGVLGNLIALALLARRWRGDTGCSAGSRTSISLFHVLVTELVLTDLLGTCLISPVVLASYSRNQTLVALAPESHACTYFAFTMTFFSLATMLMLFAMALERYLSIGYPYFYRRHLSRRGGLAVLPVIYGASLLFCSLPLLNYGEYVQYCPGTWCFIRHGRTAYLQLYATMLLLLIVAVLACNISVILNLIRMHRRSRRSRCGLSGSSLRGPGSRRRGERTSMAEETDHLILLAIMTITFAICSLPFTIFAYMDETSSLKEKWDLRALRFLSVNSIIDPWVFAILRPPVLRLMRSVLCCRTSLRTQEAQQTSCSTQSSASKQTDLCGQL

Cc1c(CC(=O)O)c2cc(F)ccc2n1C(=O)c1ccc(OC[C@@H]2CN(C)c3ccccc3O2)cc1
Ki [1]: > 10000 nM
Ki [2]: 250 nM
Ki [3]: 1900 nM
Ki [4]: > 10000 nM
Ki [5]: 1700 nM
Ki (Thromboxane A2 receptor): > 10000 nM
Ki (Prostacyclin receptor): 320 nM
Ki [6]: 5.7 nM
IC50 [7]: 1.8 nM

Cc1c(CC(=O)O)c2cc(F)ccc2n1C(=O)c1ccc(OC[C@@H]2CN(C)c3ccccc3O2)cc1F
Ki (Prostacyclin receptor): 320 nM
Ki [6]: 3.8 nM
IC50 [7]: 0.7 nM

Cc1cc(C(=O)n2c(C)c(CC(=O)O)c3ccccc32)ccc1OC[C@@H]1CN(C)c2ccccc2O1
Ki (Prostacyclin receptor): 72 nM
Ki [6]: 140 nM

Cc1c(OC[C@@H]2CN(C)c3ccccc3O2)ccc(C(=O)n2c(C)c(CC(=O)O)c3cc(F)ccc32)c1C
Ki (Prostacyclin receptor): 230 nM
IC50 [7]: 32 nM

Cc1c(CC(=O)O)c2ccccc2n1C(=O)c1ccc(OC[C@@H]2CN(C)c3ccccc3O2)c(Cl)c1
Ki (Prostacyclin receptor): 91 nM
Ki [6]: 380 nM

COc1ccc2c(c1)c(CC(=O)O)c(C)n2C(=O)c1ccc(Cl)cc1 [INDOMETHACIN]
Ki [1]: > 10000 nM
Ki [2]: > 10000 nM
Ki [3]: > 10000 nM
Ki [4]: > 10000 nM
Ki [6]: > 10000 nM

Cc1cc(OC[C@@H]2COc3ccc(F)cc32)ccc1C(=O)n1c(C)c(CC(=O)O)c2ccccc21
Ki (Prostacyclin receptor): 520 nM
Ki [6]: 5.4 nM
IC50 [7]: 1.8 nM

Cc1c(CC(=O)O)c2ccccc2n1C(=O)c1ccc(OC[C@@H]2CN(C)c3ccccc3O2)cc1F
Ki (Prostacyclin receptor): 110 nM
Ki [6]: 3.8 nM
IC50 [7]: 2.5 nM

Cc1cc(OC[C@@H]2COc3ccccc3O2)ccc1C(=O)n1c(C)c(CC(=O)O)c2ccccc21
Ki (Prostacyclin receptor): 570 nM
Ki [6]: 22 nM
IC50 [7]: 3.8 nM

Cc1c(CC(=O)O)c2ccccc2n1C(=O)c1ccc(OC[C@@H]2CN(C)c3ccccc3O2)c(F)c1
Ki (Prostacyclin receptor): 210 nM
Ki [6]: 240 nM

COc1ccc2c(c1)c(CC(=O)O)c(C)n2C(=O)c1ccc(OC[C@@H]2CN(C)c3ccccc3O2)cc1
Ki [1]: > 10000 nM
Ki [2]: 310 nM
Ki [3]: 2500 nM
Ki [4]: 3000 nM
Ki (Prostacyclin receptor): 1000 nM
Ki [6]: 9.9 nM

Cc1cc(C(=O)n2c(C)c(CC(=O)O)c3cc(F)ccc32)ccc1OC[C@@H]1CN(C)c2ccccc2O1
Ki (Prostacyclin receptor): 160 nM
Ki [6]: 59 nM
IC50 [7]: 42 nM

COc1cc(C(=O)n2c(C)c(CC(=O)O)c3ccccc32)ccc1OC[C@@H]1CN(C)c2ccccc2O1
Ki (Prostacyclin receptor): 430 nM
Ki [6]: 340 nM

COc1cc(C(=O)n2c(C)c(CC(=O)O)c3cc(F)ccc32)ccc1OC[C@@H]1CN(C)c2ccccc2O1
Ki (Prostacyclin receptor): 1500 nM
IC50 [7]: 68 nM

Cc1cc(C(=O)n2c(C)c(CC(=O)O)c3cc(F)ccc32)c(C)cc1OC[C@@H]1CN(C)c2ccccc2O1
Ki (Prostacyclin receptor): 93 nM
Ki [6]: 14 nM
IC50 [7]: 2.8 nM

Cc1cc(C(=O)n2c(C)c(CC(=O)O)c3ccccc32)c(C)cc1OC[C@@H]1CN(C)c2ccccc2O1
Ki (Prostacyclin receptor): 94 nM
Ki [6]: 360 nM

Cc1ccc2c(c1)c(CC(=O)O)c(C)n2C(=O)c1ccc(OC[C@@H]2CN(C)c3ccccc3O2)cc1
Ki [1]: 5200 nM
Ki [2]: 340 nM
Ki [3]: 2800 nM
Ki [4]: 3600 nM
Ki [5]: 1700 nM
Ki (Thromboxane A2 receptor): > 10000 nM
Ki (Prostacyclin receptor): 1100 nM
Ki [6]: 28 nM
IC50 [7]: 4.3 nM

Cc1cc(OC[C@@H]2CN(C)c3ccccc3O2)ccc1C(=O)n1c(C)c(CC(=O)O)c2cc(F)ccc21
Ki (Prostacyclin receptor): 130 nM
Ki [6]: 2.7 nM
IC50 [7]: 3.2 nM

Cc1cc(OCC2Cc3ccccc3N2C)ccc1C(=O)n1c(C)c(CC(=O)O)c2ccccc21 (stereo not given)
Ki (Prostacyclin receptor): > 10000 nM
IC50 [7]: 6.2 nM

Cc1cc(OC[C@@H]2Cc3ccccc3O2)ccc1C(=O)n1c(C)c(CC(=O)O)c2ccccc21
Ki (Prostacyclin receptor): 280 nM
Ki [6]: 7.1 nM
IC50 [7]: 7 nM

Cc1c(CC(=O)O)c2cc(Cl)ccc2n1C(=O)c1ccc(OC[C@@H]2CN(C)c3ccccc3O2)cc1
Ki [1]: > 10000 nM
Ki [2]: 330 nM
Ki [3]: > 10000 nM
Ki [4]: > 10000 nM
Ki [5]: 2200 nM
Ki (Prostacyclin receptor): 49 nM
Ki [6]: 29 nM
IC50 [7]: 3.1 nM

Cc1c(OC[C@@H]2CN(C)c3ccccc3O2)ccc(C(=O)n2c(C)c(CC(=O)O)c3ccccc32)c1C
Ki (Prostacyclin receptor): 98 nM
Ki [6]: 380 nM

Cc1cc(OCC2Oc3ccccc3O2)ccc1C(=O)n1c(C)c(CC(=O)O)c2ccccc21
Ki (Prostacyclin receptor): 3000 nM
IC50 [7]: 43 nM

CCN1c2ccccc2CC1COc1ccc(C(=O)n2c(C)c(CC(=O)O)c3ccccc32)c(C)c1 (stereo not given)
Ki (Prostacyclin receptor): 5100 nM
Ki [6]: 22 nM
IC50 [7]: 3.1 nM

Cc1c(CC(=O)O)c2ccccc2n1C(=O)c1ccc(OC[C@@H]2CN(C)c3ccccc3O2)cc1
Ki [1]: > 10000 nM
Ki [2]: 210 nM
Ki [3]: 1700 nM
Ki [4]: > 10000 nM
Ki [5]: 2100 nM
Ki (Thromboxane A2 receptor): > 10000 nM
Ki (Prostacyclin receptor): 200 nM
Ki [6]: 7.7 nM

Cc1cc(OC[C@@H]2COc3ccccc32)ccc1C(=O)n1c(C)c(CC(=O)O)c2ccccc21
Ki (Prostacyclin receptor): 2100 nM
Ki [6]: 43 nM
IC50 [7]: 72 nM
